Screens (PubChem)
IDH1 R132H inh: inhibitors of IDH1 R132H reductase, primary screen, biochemical, plate reader, single point; actives 0.18% (n = 70,000); inhibition, % at 10 µM; diaphorase/resazurin fluorescence, 60 min; AID 624101, 2012; in the data active = inhibition above about 34%; inconclusive = no clear call, values can overlap the other calls; inactive = below about 11%
T cruzi growth-1: T. cruzi intracellular proliferation inhibitors, primary screen, cell-based, beta-gal Tulahuen parasites, NIH3T3 host, luminescence. T. cruzi beta-gal in NIH3T3, GalScreen luminescence, 90 h. inhibition, % at 8.34 µM. actives 5.9% (n = 77,000). AID 624255, 2012;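 active = mean inhibition above about 93%, with at least 55% of replicates each passing it, limit read from the data, passing the limit was not always enough; inconclusive = only one of those two conditions holds; inactive = neither condition holds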
KDM4C inh: inhibitors of GASC-1 (KDM4C) histone demethylase, primary screen, biochemical, single concentration HTS. Lysine-specific demethylase 4C (Homo sapiens), Q9H3R0. GST-KDM4C 2-372, H3K9me3 peptide, LANCE TR-FRET. inhibition, % at 12.5 µM. actives 0.15% (n = 96,000);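 active = mean replicate inhibition above about 25%, with at least 55% of replicates also reaching it, limit read from the data, passing the limit was not always enough; inconclusive = only one of those two conditions met; inactive = neither condition met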
Target sequence (Q9H3R0 2-372 limits assumed): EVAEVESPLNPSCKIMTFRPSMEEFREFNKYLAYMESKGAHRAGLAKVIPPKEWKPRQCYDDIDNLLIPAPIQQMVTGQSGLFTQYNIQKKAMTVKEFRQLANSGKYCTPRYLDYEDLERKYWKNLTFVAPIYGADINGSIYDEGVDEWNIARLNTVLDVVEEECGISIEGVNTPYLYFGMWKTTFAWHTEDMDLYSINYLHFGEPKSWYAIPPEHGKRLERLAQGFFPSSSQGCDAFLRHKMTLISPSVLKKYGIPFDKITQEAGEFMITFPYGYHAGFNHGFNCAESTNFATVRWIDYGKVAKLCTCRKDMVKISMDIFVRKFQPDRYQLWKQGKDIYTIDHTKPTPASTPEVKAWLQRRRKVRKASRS
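Material: GST-tagged GASC-1 (JMJD2C) catalytic fragment, aa 2-372 / Quantity: enzyme final amount 10 nM / Medium: HEPES buffer, pH 7.5, plus ascorbate / Doses: one test concentration per compound / Incubation: 30 min reaction, 60 min detection, RT / Measured by: LANCE TR-FRET / Read-out: inhibition from TR-FRET ratio decrease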
T cruzi growth-2: T. cruzi intracellular proliferation inhibitors, confirmation, cell-based, NIH3T3 host, beta-gal parasite, luminescence, cherry-pick; shares compounds with T cruzi growth-1; T. cruzi beta-gal in NIH3T3, GalScreen luminescence, 90 h; inhibition, % at 8.35 µM; actives 72% (n = 5,600); AID 651739, 2012;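 active = mean replicate inhibition above about 95% and at least 55% of replicates individually reaching it, limit read from the data; inconclusive = only one of the two criteria is met; inactive = neither criterion is met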
T cruzi growth-3: inhibitors of intracellular T. cruzi replication, confirmation, NIH3T3 host cells, beta-gal parasites, cherry-pick, set 2; shares compounds with T cruzi growth-1; T. cruzi beta-gal in NIH3T3, GalScreen luminescence, 90 h; inhibition, % at 2.09 µM; actives 21% (n = 5,600); AID 651740, 2012;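 active = mean inhibition above about 95%, with at least 55% of replicates also reaching it, limit read from the data; inconclusive = meets just one of the two conditions; inactive = meets neither condition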
3T3 cytotox: cytotoxicity in mouse NIH/3T3 fibroblasts, confirmation, cytotoxicity control for T. cruzi proliferation inhibitor project, cell-based, cherry-pick, single point; shares compounds with T cruzi growth-1; NIH/3T3 viability, CellTiter-Glo ATP luminescence, 90 h; cytotoxicity (signal decrease), % at 8.35 µM; actives 14% (n = 5,600);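 active = mean signal decrease across replicates above about 35% based on untreated-well scatter, with enough replicates individually passing, limit read from the data; inconclusive = no rule stated though some were filed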
3T3 cytotox 2: NIH/3T3 fibroblast cytotoxicity, confirmation, cytotoxicity control, cell-based, cherry-pick, single point, set 2. shares compounds with T cruzi growth-1. NIH/3T3 viability, CellTiter-Glo ATP luminescence, 90 h. inhibition, % at 24.9 µM. actives 56% (n = 5,600). AID 651744, 2012;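 active = mean loss of cell viability signal at or above a set limit, and enough replicates individually reaching it; inconclusive = meets only the mean limit or only the replicate share; inactive = meets neither condition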
A number is an active result; – = inactive; ? = inconclusive; · = no result shown. The entries come from a sample that favours hits as a whole.

SMILES	IDH1 R132H inh	T cruzi growth-1	KDM4C inh	T cruzi growth-2	T cruzi growth-3	3T3 cytotox	3T3 cytotox 2
C[C@H]1CN([C@@H](C)CO)C(=O)c2cccc(NC(=O)Nc3ccc(C(F)(F)F)cc3)c2O[C@H]1CN(C)C(=O)Nc1cccc2ccccc12	·	100.6	–	–	112.5	62.6	105.0
O=C(NCc1ccco1)c1ccc(NC(=O)c2cccs2)cc1	–	·	·	·	·	·	·
C[C@@H]1CCCCO[C@H](CN(C)C(=O)Nc2ccc(C(F)(F)F)cc2)[C@@H](C)CN([C@H](C)CO)C(=O)c2cc(NC(=O)NC3CCCCC3)ccc2O1	·	113	–	108	–	–	–
CO[C@H](CN(C)C(=O)Nc1ccc(Cl)cc1)[C@@H](C)CN(Cc1ccccc1Cl)[C@@H](C)CO	–	?	–	108.9	–	–	39.7
COc1ccccc1NC(=O)N[C@@H]1CC[C@@H](CCn2cc(-c3ccccc3OC)nn2)O[C@H]1CO	–	–	–	·	·	·	·
Cc1cccc(-c2nnc(SCc3nc4ccccc4c(=O)[nH]3)n2-c2ccccc2)c1	–	·	·	·	·	·	·
C[C@@H]1CN([C@@H](C)CO)S(=O)(=O)c2ccc(-c3ccccc3)cc2O[C@@H]1CN(C)Cc1ccccc1	–	121	–	103	106	48	105
O=C(C[C@H]1CC[C@H]2[C@@H](COC[C@@H](O)CN2Cc2cc(F)ccc2F)O1)N[C@H]1CCN(Cc2ccccc2)C1	·	158	–	–	–	–	–
O=C(C1CCC1)N1CC[C@@H]2[C@H](CO)Nc3ccc(-c4cccc(F)c4)cc3[C@@H]21	·	?	–	106.1	–	–	70.5
CCCNC(=O)N(C)C[C@@H]1Oc2cc(-c3ccncc3)ccc2S(=O)(=O)N([C@@H](C)CO)C[C@@H]1C	–	–	–	·	·	·	·
Cc1cc(C(=O)CSc2nnc3ccccn23)c(C)n1-c1cc(Cl)ccc1Cl	–	·	·	·	·	·	·
CC(=O)c1ccc(NC(=O)COc2ccccc2C(=O)Nc2sc3c(c2C#N)CCCC3)cc1	–	·	·	·	·	·	·
CC(C)C#Cc1ccc2c(c1)O[C@@H](CN(C)Cc1ccccn1)[C@@H](C)CN([C@@H](C)CO)S2(=O)=O	·	–	·	·	·	·	·
C/C=C/c1ccc([C@H]2[C@H]3CN(S(=O)(=O)c4cccs4)CCCCN3[C@H]2CO)cc1	·	106	–	106	–	–	61
CCCNC(=O)N1[C@H](C(=O)N2CCCCC2)[C@@H](CO)[C@@H]2Cn3c(ccc(-c4ccc(F)cc4)c3=O)[C@@H]21	·	98	–	–	–	–	–
Cc1ccc(S(=O)(=O)N(C)CC(=O)Nc2ccccc2[N+](=O)[O-])cc1	–	·	·	·	·	·	·
N#Cc1cccc(-c2ccc([C@H]3[C@H]4CN(C(=O)Nc5ccc(F)cc5)CCCCN4[C@H]3CO)cc2)c1	·	100	–	101	–	–	–
CC(C)NC(=O)N(C)C[C@@H]1Oc2cc(-c3ccncc3)ccc2S(=O)(=O)N([C@H](C)CO)C[C@H]1C	–	118.9	–	?	–	–	–
C[C@H]1CCCCO[C@@H](CN(C)C(=O)Nc2ccc(F)cc2)[C@@H](C)CN([C@@H](C)CO)C(=O)c2cc(NC(=O)c3ccccc3)ccc2O1	·	?	–	?	–	–	–
O=C(CSc1nnc(-c2ccco2)n1-c1cccc2ccccc12)Nc1ccc(C(=O)O)cc1	–	·	·	·	·	·	·
C[C@@H]1CCCCO[C@H](CN(C)Cc2ccncc2)[C@H](C)CN([C@@H](C)CO)C(=O)c2cc(NC(=O)c3ccccc3)ccc2O1	·	–	–	·	·	·	·
COCC(=O)N1CC[C@@H]2[C@H]1c1cc(-c3cccc(OC)c3)ccc1N(C)[C@@H]2CO	·	117	–	107	–	–	–
N#Cc1cccc(-c2ccc([C@@H]3[C@H]4CN(C(=O)Nc5ccc(F)cc5)CCCCN4[C@H]3CO)cc2)c1	·	–	–	·	·	·	·
COCC#Cc1ccc2c(c1)O[C@@H](CN(C)Cc1ccccc1F)[C@@H](C)CN([C@H](C)CO)S2(=O)=O	–	–	–	·	·	·	·
O=C(NCc1cccnc1)C(=O)Nc1cccc(Cl)c1Cl	–	·	·	·	·	·	·
SMILES	IDH1 R132H inh	T cruzi growth-1	KDM4C inh	T cruzi growth-2	T cruzi growth-3	3T3 cytotox	3T3 cytotox 2
O=C(C[C@H]1CC[C@@H]2[C@H](COC[C@H](O)CN2C(=O)Nc2ccc(C(F)(F)F)cc2)O1)NC1Cc2ccccc2C1	·	–	–	·	·	·	·
C/C=C/c1ccc([C@@H]2[C@@H](CO)N3CCCCN(S(=O)(=O)c4cccs4)C[C@H]23)cc1	·	–	–	·	·	·	·
CN(C)C(=O)c1ccc(-c2ccc([C@@H]3[C@H]4CN(C(=O)C5CCC5)CCCCN4[C@H]3CO)cc2)cc1	·	101	·	95	–	–	38
C[C@H]1CN([C@@H](C)CO)S(=O)(=O)c2ccc(C#CC3CC3)cc2O[C@H]1CN(C)C(=O)Nc1cc(F)ccc1F	–	121	–	108	–	–	–
C[C@@H]1CN([C@@H](C)CO)S(=O)(=O)c2ccc(-c3ccccc3)cc2O[C@@H]1CN(C)Cc1ccncc1	·	–	–	·	·	·	·
C[C@H]1CN([C@@H](C)CO)C(=O)c2cccc(NC(=O)Nc3cccc4ccccc34)c2O[C@@H]1CN(C)C(=O)Nc1ccccc1	–	–	–	·	·	·	·
C[C@@H]1O[C@@H](Oc2ccc3c(=O)c(-c4ccc(O)cc4)coc3c2)[C@H](O)[C@H](O)[C@H]1O	–	·	·	·	·	·	·
C[C@H]1CCCCO[C@@H](CN(C)C(=O)Nc2ccc3c(c2)OCO3)[C@@H](C)CN([C@@H](C)CO)C(=O)c2cc(NC(=O)NC3CCCCC3)ccc2O1	·	117.7	–	112.7	–	–	–
COC(=O)c1cc(C(=O)OC)cc(-n2c(C)cc(C(=O)CSc3nc(C)cc(C)c3C#N)c2C)c1	–	·	·	·	·	·	·
CN1[C@@H]2c3ccc(-c4cccc(F)c4)c(=O)n3C[C@@H]2[C@@H](CO)[C@@H]1C(=O)NCc1ccccn1	·	–	–	·	·	·	·
C[C@H]1CCCCO[C@H](CN(C)S(=O)(=O)c2ccc(Cl)cc2)[C@@H](C)CN([C@@H](C)CO)C(=O)c2cc(NC(=O)NC3CCCCC3)ccc2O1	–	–	–	·	·	·	·
CO[C@H](CN(C)S(=O)(=O)c1ccc(Cl)cc1)[C@@H](C)CN([C@H](C)CO)S(=O)(=O)c1cccc(Cl)c1	–	–	–	·	·	·	·
